DAGLB inhibitor = blocks human DAGLB lipase activity | Q8NCG7 | HEK293T DAGLB membrane lysate, EnzChek fluorogenic substrate | inhibition, % at 5.17 µM | 340,000 compounds, 0.059% hits; in the data active means inhibition above about 34%;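 further: 0% = enzyme with vehicle and 100% = wells lacking enzyme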
Target sequence (Q8NCG7 whole entry, looked up): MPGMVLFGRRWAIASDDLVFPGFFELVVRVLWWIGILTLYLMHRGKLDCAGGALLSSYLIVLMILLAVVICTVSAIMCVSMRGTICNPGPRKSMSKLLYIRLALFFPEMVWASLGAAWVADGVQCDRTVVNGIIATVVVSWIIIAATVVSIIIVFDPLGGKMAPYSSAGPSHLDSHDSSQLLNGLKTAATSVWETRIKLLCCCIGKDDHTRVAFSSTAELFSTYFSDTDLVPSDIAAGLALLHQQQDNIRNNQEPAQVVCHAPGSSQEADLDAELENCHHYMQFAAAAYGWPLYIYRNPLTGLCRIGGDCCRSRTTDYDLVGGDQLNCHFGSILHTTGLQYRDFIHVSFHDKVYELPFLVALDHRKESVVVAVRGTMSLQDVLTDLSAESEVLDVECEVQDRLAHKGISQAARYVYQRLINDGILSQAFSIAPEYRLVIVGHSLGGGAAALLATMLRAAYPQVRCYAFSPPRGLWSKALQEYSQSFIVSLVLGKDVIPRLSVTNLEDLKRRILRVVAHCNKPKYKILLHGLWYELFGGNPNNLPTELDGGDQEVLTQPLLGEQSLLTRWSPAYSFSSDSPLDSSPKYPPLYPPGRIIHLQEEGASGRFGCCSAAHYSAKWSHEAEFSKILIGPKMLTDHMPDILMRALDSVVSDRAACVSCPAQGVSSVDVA
FGF22 binding = FGF22 (human) thermal shift binding. activity (Tm shift, normalised), % at 9.99 µM. 340,000 compounds, 1.5% hits. recombinant FGF22 thermal shift, SYPRO orange fluorescence; percent of sucrose octasulfate shift, DMSO zero. Q9HCT0;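 active means mean Tm shift, scaled 0 neutral to 100 positive control, at about 1.3% or above, every replicate too, limit read from the data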
ABCB6 inh MLPCN = blocks the human ABCB6 transporter | fluorescence ratio to DMSO, % at 10 µM | 360,000 compounds, 0.19% hits | Q9NP58 | AID 602162 | K562-ABCB6 porphyrin accumulation, flow cytometry, 1 h; hits give low values;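 active means fluorescence ratio to DMSO below 75%, the collection mean minus 3 SD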;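 further: signal is porphyrin accumulated inside mitochondria; 100% equals median channel fluorescence of DMSO control wells; lower ratio means ABCB6 inhibition with less porphyrin fluorescence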
MT1-MMP act inh = blocks activation of human MT1-MMP; AID 651647; 360,000 compounds, 0.061% hits; HT1080 RFP-PRO-GFP cells, GFP/RFP ratio fluorescence, overnight; percent of plate control window, DMSO zero; GFP/RFP ratio change, % at 20 µM; P50281;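 active means GFP/RFP ratio change of at least 30% with cell ATP level not reduced by more than half and red fluorescence within 50% of control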
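Test system: HT1080 RFP-PRO-GFP cells; Benchmarks: DMSO and RFP-L50D-GFP cell wells; Timing: cells overnight before dosing, compound overnight, 37 °C, 5% CO2; Compound: one 20 µM compound dose with 1% DMSO; Read-out: GFP/RFP fluorescence ratio.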
VLA-4 inh = inhibition in a human VLA-4 binding assay | 330,000 compounds, 0.2% hits | VLA-4 expressing cells, ligand binding flow cytometry | P13612 | inhibition, % (about 7 µM as worked out from the volumes in the protocol); in the data active means inhibition above about 50%
Exocytosis inh = blocks lytic granule exocytosis; inhibition, % at 10 µM; TALL-104 LAMP-1 surface exposure, flow cytometry; cells stimulated with thapsigargin and PMA; 360,000 compounds, 0.66% hits;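 active means inhibition above about 55%, limit read from the data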
VLA-4 allo CP = human VLA-4 allosteric modulation in cherry picked compounds. shares compounds with VLA-4 inh. U937 cells, HUTS-21 LIBS mAb binding, flow cytometry; LDV ligand present at threefold Kd. inhibition, % at 6.7 µM. 1,300 compounds, 2% hits; in the data active means inhibition above about 40%;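 further: 0% = ligand without compound and 100% = no ligand background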
Numbers without * were called inactive; / = no result shown. Compounds with a hit are over-represented: about 2% of the library has one in this group of screens.

SMILES | DAGLB inhibitor | FGF22 binding | ABCB6 inh MLPCN | MT1-MMP act inh | VLA-4 inh | Exocytosis inh | VLA-4 allo CP
CNC(=O)C[C@@H]1CC[C@H]2[C@H](COc3ccc(NC(=O)Cc4cccs4)cc3C(=O)N2C)O1 | / | 0 | / | / | / | / | /
C/C=C/c1ccc2c(c1)O[C@H](CN(C)C(=O)Cc1ccccc1)[C@H](C)CN([C@@H](C)CO)S2(=O)=O | / | 1 | / | / | / | / | /
CCO[C@H]1OC(C(=O)N2CCN(Cc3ccccc3)CC2)=C[C@@H](C2CCCCC2)[C@@H]1CCCO | -1 | 0 | 91 | 0 | 53* | 5 | 0
Cc1nc2c(C)c(C)c(C)c(C)c2nc1C | / | 0 | 97 | 0 | 0 | 3 | /
Cc1ccc(C(=O)c2cc([N+](=O)[O-])ccc2N2CCOCC2)cc1 | -2 | / | 93 | -4 | / | 0 | /
O=C(Cc1ccncc1)NCC[C@@H]1CC[C@H](NC(=O)C2CCCCC2)[C@@H](CO)O1 | / | 0 | / | / | / | / | /
CC(=O)O[C@H]1CC[C@@]2(C)[C@@H](CC[C@H]3[C@@H]4CC[C@H](C(C)O)[C@@]4(C)CC(=O)[C@@H]32)C1 (stereo not given in full) | -4 | 0 | 97 | 2 | 18 | -6 | /
O=C(NC1CCCc2ccccc21)c1cccc(Br)c1 (stereo not given) | -6 | 0 | 98 | -5 | 43 | 1 | -18
CN(C)c1ccc(N2CC(C)(C)C2=O)cc1 | 0 | 42 | 103 | -1 | 0 | -2 | /
COc1ccc(N2C(=O)CC(N3CCCCC3)C2=O)cc1 (stereo not given) | -2 | 1 | 95 | 0 | 0 | -1 | -3
O=C(COC(=O)c1ccccc1Br)Nc1ccccc1F | -3 | 0 | 94 | -2 | 36 | -8 | 8
COc1ccccc1S(=O)(=O)N[C@@H]1C=C[C@@H](CC(=O)NCc2cc(F)cc(F)c2)O[C@H]1CO | / | 0 | / | / | / | / | /
CCOC(=O)c1c(NC2=NS(=O)(=O)c3ccccc32)sc2c1CCC(C)C2 (stereo not given) | 0 | / | 96 | 4 | 60* | -2 | 5
CCOC(=O)Cc1nnc(Nc2cccc(O)c2)c2ccccc12 | 1 | / | 106 | 1 | 89* | 1 | -15
CC1CCCCC12NC(=O)N(CC(=O)NCC(=O)Nc1ccc(F)c(F)c1F)C2=O (stereo not given) | -1 | 0 | 96 | -1 | -8 | 0 | /
COc1ccc(NC(=O)CN(C)S(=O)(=O)c2ccccc2)cc1 | -3 | 0 | 88 | -7 | / | 0 | /
COc1cccc(-c2sc3ccc(OC)cc3c2-c2cnc(N3CCOCC3)nc2)c1 | / | 0 | 99 | 2 | / | 0 | /
COc1cccc(CNC[C@H]2O[C@@H](n3cnc(C(N)=O)n3)[C@H](O)[C@@H]2O)c1OCc1ccc(F)cc1Cl | -2 | 0 | 99 | 1 | / | 1 | /
C[C@@H]1CN([C@@H](C)CO)C(=O)c2cccc(NC(=O)c3ccncc3)c2O[C@H]1CN(C)C | / | 0 | / | / | / | / | /
COc1ccc(C(=O)C2CCCN(C(=O)c3ccccc3C(C)=O)C2)cc1F (stereo not given) | -1 | 0 | 89 | -2 | 20 | -7 | /
CC(=O)N1C(=O)N(C)C2C1N(C(C)=O)C(=O)N2C (stereo not given) | 2 | / | 101 | -5 | -4 | 0 | /
CC(C)C(NC(=O)c1ccccc1F)C(=O)NCc1ccccc1 (stereo not given) | 3 | 0 | 99 | 2 | 52* | -8 | -7
CCCNCc1cc(Br)ccc1OCC(=O)NCCc1ccccc1 | -2 | / | 99 | -2 | -2 | 0 | /
C=CCn1c(SCC(=O)Nc2nc(C)cs2)nnc1C(C)NC(=O)c1ccccc1Cl (stereo not given) | -2 | / | 101 | -9 | 54* | 2 | 2
COc1ccc2c3c([nH]c2c1)[C@H](CO)N(Cc1ccccc1OC)CC31CN(C)C1 | / | 0 | / | / | / | / | /
SMILES | DAGLB inhibitor | FGF22 binding | ABCB6 inh MLPCN | MT1-MMP act inh | VLA-4 inh | Exocytosis inh | VLA-4 allo CP
O=C(N/N=C/c1ccc(Cl)cc1)c1cc(-c2cccnc2)nc2ccccc12 | -3 | 0 | 98 | -7 | 50* | -4 | 18
CCc1nc2ccc(C(=O)NC3CCN(Cc4ccccc4)CC3)cn2c1N(C)Cc1cccs1 | / | 0 | 95 | 2 | / | 8 | /
COc1ccc(C(=O)N2C[C@@H]3[C@H](c4ccccc42)[C@H](CO)N3Cc2ccccc2)cc1 | / | -1 | / | / | / | / | /
O=C1CCC(c2ccc3c(c2)CCC3)=NN1 | 1 | 0 | 100 | 4 | 53* | 1 | 1
CCC(=O)N1CC[C@@H]2[C@H]1c1cc(-c3ccc(F)cc3)ccc1N[C@@H]2CO | / | 0 | / | / | / | / | /
C[C@@H]1CCCCO[C@@H](CN(C)S(=O)(=O)c2ccc(F)cc2)[C@@H](C)CN([C@H](C)CO)C(=O)c2cc(NC(=O)Cc3ccccc3)ccc2O1 | / | 0 | / | / | / | / | /
C/C(=N\NC(=O)C1COc2ccccc2O1)c1ccc(C)o1 (stereo not given) | -3 | / | 102 | 4 | 17 | -5 | /
Cc1ccc(S(=O)(=O)Nc2ccc3c(c2)C(=O)N([C@H](C)CO)C[C@H](C)[C@@H](CN(C)S(C)(=O)=O)OCCCC[C@H](C)O3)cc1 | / | 0 | / | / | / | / | /
COC(=O)c1ccc(NC(=O)c2sc3nc(-c4ccccc4)cn3c2C)cc1 | 0 | / | 96 | 2 | 52* | -1 | -14
CN1c2ccc(C#Cc3cccnc3)cc2[C@@H]2[C@@H](CCN2S(=O)(=O)c2cccc(F)c2)[C@@H]1CO | / | 0 | / | / | / | / | /
Cc1ccc([N+](=O)[O-])cc1N(CC(=O)N1CCCCC1)S(C)(=O)=O | 0 | 0 | 90 | -3 | 53* | -1 | -3
COc1ccccc1-c1nnc(-c2ccc(C)cc2)o1 | -7 | 0 | 95 | 1 | -57 | -2 | /
COCC(=O)N[C@@H]1C=C[C@@H](CC(=O)NCc2ccc(Cl)cc2)O[C@H]1CO | / | 0 | / | / | / | / | /
O=C(C[C@@H]1CC[C@@H]2NC[C@@H](O)COC[C@H]2O1)N1CCc2ccccc2C1 | / | 0 | / | / | / | / | /
CC(=O)NC(=S)Nc1ccc(NC(=O)c2cccs2)cc1 | 0 | / | 102 | 4 | 43 | -3 | -11
CSc1ncccc1C(=O)OCC(=O)Nc1ccc(S(=O)(=O)N2CCCC2)cc1 | -11 | / | 95 | 1 | 43 | -1 | 7
Cc1ccc2c(c1)c1c3n2CCCNC3CCC1 (stereo not given) | 2 | / | 109 | 1 | 12 | 0 | /
CCNC(=S)Nc1cc(OCC)c(N2CCOCC2)cc1OCC | 1 | 0 | 95 | 0 | 45 | -1 | 1
CC(C)(C)c1ccc(NC(=O)CCNC(=O)c2ccco2)cc1 | 0 | 0 | 99 | -1 | 50* | -3 | 5
COc1ccccc1-c1ccc2c(c1)O[C@@H](CN(C)C(=O)c1ccccc1)[C@@H](C)CN([C@H](C)CO)S2(=O)=O | / | 0 | / | / | / | / | /
COc1ccc(C(=O)C2CCCN(Cc3c[nH]c4ccccc34)C2)c(OC)c1 (stereo not given) | -1 | 0 | 95 | -2 | 55* | 3 | 2
COCCN1CC(=O)N2C(c3cccc(C)c3)c3[nH]c4ccccc4c3C[C@H]2C1=O (stereo not given in full) | -1 | 0 | 96 | -3 | 41 | 2 | -3

Bioassay records as filed in PubChem BioAssay.
